Legend:
[1] = biological target: T1, Amine oxidase [flavin-containing] A (Homo sapiens, UniProt P21397); test: Inhibition of recombinant human MAO-A expressed in baculovirus infected BTI insect cells using tyramine as substrate pretreated for 30 mins followed by substrate addition incubated for 30 mins measured at 5 mins interval by horse-radish peroxidase/amplex red-based fluorometric method
T1 sequence (P21397 whole entry): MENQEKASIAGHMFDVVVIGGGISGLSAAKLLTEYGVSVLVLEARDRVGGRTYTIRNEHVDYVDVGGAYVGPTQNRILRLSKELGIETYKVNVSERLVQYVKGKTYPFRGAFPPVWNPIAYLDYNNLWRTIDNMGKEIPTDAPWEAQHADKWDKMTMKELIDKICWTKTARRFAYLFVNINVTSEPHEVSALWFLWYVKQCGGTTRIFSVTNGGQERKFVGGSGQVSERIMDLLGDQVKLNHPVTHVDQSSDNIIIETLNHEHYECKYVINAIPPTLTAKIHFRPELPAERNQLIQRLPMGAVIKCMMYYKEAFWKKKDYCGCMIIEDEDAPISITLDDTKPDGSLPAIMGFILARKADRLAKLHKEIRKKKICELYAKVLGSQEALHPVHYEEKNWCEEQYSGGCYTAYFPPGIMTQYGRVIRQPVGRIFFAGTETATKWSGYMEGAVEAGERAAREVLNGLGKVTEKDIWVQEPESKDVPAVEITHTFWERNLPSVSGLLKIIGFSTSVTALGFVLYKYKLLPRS
Summary of the method: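 Recombinant hMAO-A (0.5 U/mL stock) or hMAO-B (0.64 U/mL stock) in phosphate buffer, preincubated with inhibitor (solutions 10^-3 to 10^-9 M in 2% DMSO) for 30 min at 37°C. Background-subtracted against DMSO control; quadruplicate.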

Homo sapiens = organism: Homo sapiens; test: Selectivity index, ratio of IC50 for recombinant human MAO-A expressed in baculovirus infected BTI insect cells to IC50 for recombinant human MAO-B expressed in baculovirus infected BTI insect cells
Summary of the method: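 Selectivity index calculated as IC50(MAO-A)/IC50(MAO-B), with both IC50 values from the fluorometric tyramine/HRP/Amplex Red inhibition assay.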

NIH3T3 = test: Cytotoxicity against mouse NIH/3T3 cells by MTT assay; type: cell-based
Summary of the method: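 NIH/3T3 mouse embryonic fibroblasts seeded at 1x10^4 cells per well and grown per supplier recommendations. Compounds tested over 0.0316-1000 µM by MTT reduction to formazan; IC50 determined.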

Salmonella typhimurium [2] = test: Genotoxicity in Salmonella typhimurium TA98 assessed as increase in number of revertants at 0.3125 mg/ml in presence of aroclor-1254-induced Sprague-Dawley rat liver microsomal S9 fraction by Ames-MPF assay relative to baseline; type: toxicity; settings: salmonella enterica subsp. enterica serovar typhimurium, microsomes
Summary of the method: (§1)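 AmesMPF 98/100 fluctuation format with S. typhimurium TA98 (frameshift) and TA100 (base-pair substitution), run with and without S9. Compounds were made up in DMSO at 0.156–5 mg/mL, six levels; solvent control was 4% DMSO. With S9, positive controls were 2-aminoanthracene at 1 µg/mL (TA98) and 2.5 µg/mL (TA100). Wells turned yellow by pH drop were scored positive. Fold over baseline is mean positive wells divided by (zero-dose mean + 1 SD). Student's t-test, p<0.05.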

Salmonella typhimurium [3] = test: Genotoxicity in Salmonella typhimurium TA98 assessed as increase in number of revertants at 2.5 mg/ml in presence of aroclor-1254-induced Sprague-Dawley rat liver microsomal S9 fraction by Ames-MPF assay relative to baseline; type: toxicity; settings: salmonella enterica subsp. enterica serovar typhimurium, microsomes; summary of the method: as §1
Salmonella typhimurium [4] = test: Genotoxicity in Salmonella typhimurium TA98 assessed as increase in number of revertants at 0.3125 mg/ml in absence of aroclor-1254-induced Sprague-Dawley rat liver microsomal S9 fraction by Ames-MPF assay relative to baseline; type: toxicity; settings: salmonella enterica subsp. enterica serovar typhimurium, microsomes; summary of the method: as §1
Salmonella typhimurium [5] = test: Genotoxicity in Salmonella typhimurium TA98 assessed as increase in number of revertants at 2.5 mg/ml in absence of aroclor-1254-induced Sprague-Dawley rat liver microsomal S9 fraction by Ames-MPF assay relative to baseline; type: toxicity; settings: salmonella enterica subsp. enterica serovar typhimurium, microsomes; summary of the method: as §1
Salmonella typhimurium [6] = test: Genotoxicity in Salmonella typhimurium TA98 assessed as increase in number of revertants at 5 mg/ml in absence of aroclor-1254-induced Sprague-Dawley rat liver microsomal S9 fraction by Ames-MPF assay relative to baseline; type: toxicity; settings: salmonella enterica subsp. enterica serovar typhimurium, microsomes; summary of the method: as §1
Salmonella typhimurium [7] = test: Genotoxicity in Salmonella typhimurium TA100 assessed as increase in number of revertants at 0.156 mg/ml in presence of aroclor-1254-induced Sprague-Dawley rat liver microsomal S9 fraction by Ames-MPF assay relative to baseline; type: toxicity; settings: salmonella enterica subsp. enterica serovar typhimurium, microsomes; summary of the method: as §1
Salmonella typhimurium [8] = test: Genotoxicity in Salmonella typhimurium TA100 assessed as increase in number of revertants at 0.3125 mg/ml in presence of aroclor-1254-induced Sprague-Dawley rat liver microsomal S9 fraction by Ames-MPF assay relative to baseline; type: toxicity; settings: salmonella enterica subsp. enterica serovar typhimurium, microsomes; summary of the method: as §1
Salmonella typhimurium [9] = test: Genotoxicity in Salmonella typhimurium TA100 assessed as increase in number of revertants at 2.5 mg/ml in presence of aroclor-1254-induced Sprague-Dawley rat liver microsomal S9 fraction by Ames-MPF assay relative to baseline; type: toxicity; settings: salmonella enterica subsp. enterica serovar typhimurium, microsomes; summary of the method: as §1
Salmonella typhimurium [10] = test: Genotoxicity in Salmonella typhimurium TA100 assessed as increase in number of revertants at 5 mg/ml in presence of aroclor-1254-induced Sprague-Dawley rat liver microsomal S9 fraction by Ames-MPF assay relative to baseline; type: toxicity; settings: salmonella enterica subsp. enterica serovar typhimurium, microsomes; summary of the method: as §1
Salmonella typhimurium [11] = test: Genotoxicity in Salmonella typhimurium TA100 assessed as increase in number of revertants at 0.156 mg/ml in absence of aroclor-1254-induced Sprague-Dawley rat liver microsomal S9 fraction by Ames-MPF assay relative to baseline; type: toxicity; settings: salmonella enterica subsp. enterica serovar typhimurium, microsomes; summary of the method: as §1
Salmonella typhimurium [12] = test: Genotoxicity in Salmonella typhimurium TA100 assessed as increase in number of revertants at 0.625 mg/ml in absence of aroclor-1254-induced Sprague-Dawley rat liver microsomal S9 fraction by Ames-MPF assay relative to baseline; type: toxicity; settings: salmonella enterica subsp. enterica serovar typhimurium, microsomes; summary of the method: as §1
Salmonella typhimurium [13] = test: Genotoxicity in Salmonella typhimurium TA100 assessed as increase in number of revertants at 1.25 mg/ml in absence of aroclor-1254-induced Sprague-Dawley rat liver microsomal S9 fraction by Ames-MPF assay relative to baseline; type: toxicity; settings: salmonella enterica subsp. enterica serovar typhimurium, microsomes; summary of the method: as §1

C#CCn1c(-c2ccc(C(=O)N/N=C/c3ccc(F)cc3)cc2)nc2ccccc21
IC50 [1]: 0.851 µM | Ratio IC50 (Homo sapiens): 6.26 | IC50 (NIH3T3): ≥ 1000 µM | fold change (FC) (Salmonella typhimurium [2]): 2.13 | fold change (FC) (Salmonella typhimurium [3]): 2.95 | fold change (FC) (Salmonella typhimurium [4]): 0.46 | fold change (FC) (Salmonella typhimurium [5]): 0.28 | fold change (FC) (Salmonella typhimurium [6]): 0.34 | fold change (FC) (Salmonella typhimurium [7]): 0.79 | fold change (FC) (Salmonella typhimurium [8]): 0.49 | fold change (FC) (Salmonella typhimurium [9]): 1.88 | fold change (FC) (Salmonella typhimurium [10]): 1.94 | fold change (FC) (Salmonella typhimurium [11]): 0.89 | fold change (FC) (Salmonella typhimurium [12]): 0.69 | fold change (FC) (Salmonella typhimurium [13]): 0.59

C#CCn1c(-c2ccc(C(=O)N/N=C/c3cccnc3)cc2)nc2ccccc21
IC50 [1]: 9.59 µM | Ratio IC50 (Homo sapiens): 128 | IC50 (NIH3T3): 316 µM | fold change (FC) (Salmonella typhimurium [2]): 0.35 | fold change (FC) (Salmonella typhimurium [3]): 0.52 | fold change (FC) (Salmonella typhimurium [4]): 0.74 | fold change (FC) (Salmonella typhimurium [5]): 0.4 | fold change (FC) (Salmonella typhimurium [6]): 0.46 | fold change (FC) (Salmonella typhimurium [7]): 0.53 | fold change (FC) (Salmonella typhimurium [8]): 0.27 | fold change (FC) (Salmonella typhimurium [9]): 0.27 | fold change (FC) (Salmonella typhimurium [10]): 0.07 | fold change (FC) (Salmonella typhimurium [11]): 0.74 | fold change (FC) (Salmonella typhimurium [12]): 0.84 | fold change (FC) (Salmonella typhimurium [13]): 0.64
